# System: Klebsiella pneumoniae
# Assay: Synergistic antibacterial activity against Klebsiella pneumoniae 11978 producing OXA-48 assessed as cefepime MIC at 4 ug/ml by broth microdilution method
# Type: functional
# Settings: dose 4 µg/ml
# Procedure, shortened: (§1)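 Broth microdilution per CLSI guidelines, using custom frozen panels. […] Each partner drug was also tested alone. MICs were run in triplicate and the modal value is reported.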
row,Compound,MIC
1,O=C(NNC(=O)[C@@H]1CC[C@@H]2CN1C(=O)N2OS(=O)(=O)O)[C@@H]1CCNC1,≤ 0.12 µg/mL

# System: Escherichia coli
# Assay: Synergistic antibacterial activity against Escherichia coli DH10B transfected with pBC SK (-) PDC-3 assessed as cefepime MIC at 4 ug/ml by broth microdilution method
# Type: functional
# Settings: dose 4 µg/ml
# Procedure, shortened: as §1
row,Compound,MIC
1,O=C(NNC(=O)[C@@H]1CC[C@@H]2CN1C(=O)N2OS(=O)(=O)O)[C@@H]1CCNC1,≤ 0.12 µg/mL

# System: Acinetobacter baumannii
# Assay: Synergistic antibacterial activity against Acinetobacter baumannii PR363 producing OXA-23 assessed as cefepime MIC at 4 ug/ml by broth microdilution method
# Type: functional
# Settings: dose 4 µg/ml
row,Compound,MIC
1,O=C(NNC(=O)[C@@H]1CC[C@@H]2CN1C(=O)N2OS(=O)(=O)O)[C@@H]1CCNC1,8 µg/mL

# System: Klebsiella pneumoniae
# Assay: Synergistic antibacterial activity against Klebsiella pneumoniae 901/1860 producing KPC-3 assessed as cefepime MIC at 8 ug/ml by broth microdilution method
# Type: functional
# Settings: dose 8 µg/ml
row,Compound,MIC
1,O=C(NNC(=O)[C@@H]1CC[C@@H]2CN1C(=O)N2OS(=O)(=O)O)[C@@H]1CCNC1,≤ 0.12 µg/mL

# System: Acinetobacter baumannii
# Assay: Synergistic antibacterial activity against Acinetobacter baumannii PR319 producing OXA-23/24/40 assessed as meropenem MIC at 4 ug/ml by broth microdilution method
# Type: functional
# Settings: dose 4 µg/ml
row,Compound,MIC
1,O=C(NNC(=O)[C@@H]1CC[C@@H]2CN1C(=O)N2OS(=O)(=O)O)[C@@H]1CCNC1,> 16 µg/mL

# System: Klebsiella pneumoniae
# Assay: Synergistic antibacterial activity against Klebsiella pneumoniae 972/1910 producing KPC-3 assessed as meropenem MIC at 4 ug/ml by broth microdilution method
# Type: functional
# Settings: dose 4 µg/ml
row,Compound,MIC
1,O=C(NNC(=O)[C@@H]1CC[C@@H]2CN1C(=O)N2OS(=O)(=O)O)[C@@H]1CCNC1,≤ 0.12 µg/mL

# System: Klebsiella pneumoniae
# Assay: Synergistic antibacterial activity against Klebsiella pneumoniae 660/1568 producing KPC-3 assessed as cefepime MIC at 8 ug/ml by broth microdilution method
# Type: functional
# Settings: dose 8 µg/ml
# Procedure, shortened: as §1
row,Compound,MIC
1,O=C(NNC(=O)[C@@H]1CC[C@@H]2CN1C(=O)N2OS(=O)(=O)O)[C@@H]1CCNC1,≤ 0.12 µg/mL

# System: Klebsiella pneumoniae
# Assay: Synergistic antibacterial activity against Klebsiella pneumoniae CAV 1636 producing OXA-181 assessed as cefepime MIC at 4 ug/ml by broth microdilution method
# Type: functional
# Settings: dose 4 µg/ml
row,Compound,MIC
1,O=C(NNC(=O)[C@@H]1CC[C@@H]2CN1C(=O)N2OS(=O)(=O)O)[C@@H]1CCNC1,≤ 0.12 µg/mL

# System: Pseudomonas aeruginosa
# Assay: Synergistic antibacterial activity against Pseudomonas aeruginosa 839 assessed as meropenem MIC at 4 ug/ml by broth microdilution method
# Type: functional
# Settings: dose 4 µg/ml
row,Compound,MIC
1,O=C(NNC(=O)[C@@H]1CC[C@@H]2CN1C(=O)N2OS(=O)(=O)O)[C@@H]1CCNC1,≤ 0.12 µg/mL

# System: Bacteria
# Assay: Inhibition of bacteria ADC-7 assessed as half life using nitrocefin as substrate
# Settings: not given
row,Compound,T1/2
1,O=C(NNC(=O)[C@@H]1CC[C@@H]2CN1C(=O)N2OS(=O)(=O)O)[C@@H]1CCNC1,13 min

# System: Klebsiella pneumoniae
# Assay: Synergistic antibacterial activity against Klebsiella pneumoniae 440/1360 producing KPC-2 assessed as cefepime MIC at 4 ug/ml by broth microdilution method
# Type: functional
# Settings: dose 4 µg/ml
# Procedure, shortened: as §1
row,Compound,MIC
1,O=C(NNC(=O)[C@@H]1CC[C@@H]2CN1C(=O)N2OS(=O)(=O)O)[C@@H]1CCNC1,≤ 0.12 µg/mL

# System: Klebsiella pneumoniae
# Assay: Synergistic antibacterial activity against Klebsiella pneumoniae 440/1360 producing KPC-2 assessed as meropenem MIC at 4 ug/ml by broth microdilution method
# Type: functional
# Settings: dose 4 µg/ml
# Procedure, shortened: as §1
row,Compound,MIC
1,O=C(NNC(=O)[C@@H]1CC[C@@H]2CN1C(=O)N2OS(=O)(=O)O)[C@@H]1CCNC1,≤ 0.12 µg/mL

# System: Klebsiella pneumoniae
# Assay: Synergistic antibacterial activity against Klebsiella pneumoniae 1108/1989 producing KPC-3 assessed as meropenem MIC at 4 ug/ml by broth microdilution method
# Type: functional
# Settings: dose 4 µg/ml
# Procedure, shortened: as §1
row,Compound,MIC
1,O=C(NNC(=O)[C@@H]1CC[C@@H]2CN1C(=O)N2OS(=O)(=O)O)[C@@H]1CCNC1,≤ 0.12 µg/mL

# System: Acinetobacter baumannii
# Assay: Synergistic antibacterial activity against Acinetobacter baumannii PR408 producing OXA-24/40 assessed as cefepime MIC at 8 ug/ml by broth microdilution method
# Type: functional
# Settings: dose 8 µg/ml
row,Compound,MIC
1,O=C(NNC(=O)[C@@H]1CC[C@@H]2CN1C(=O)N2OS(=O)(=O)O)[C@@H]1CCNC1,16 µg/mL

# System: Acinetobacter baumannii
# Assay: Synergistic antibacterial activity against Acinetobacter baumannii PR420 producing OXA-23/24/40 assessed as meropenem MIC at 8 ug/ml by broth microdilution method
# Type: functional
# Settings: dose 8 µg/ml
row,Compound,MIC
1,O=C(NNC(=O)[C@@H]1CC[C@@H]2CN1C(=O)N2OS(=O)(=O)O)[C@@H]1CCNC1,> 16 µg/mL

# System: Acinetobacter baumannii
# Assay: Synergistic antibacterial activity against Acinetobacter baumannii PR381 producing OXA-24/40 assessed as meropenem MIC at 8 ug/ml by broth microdilution method
# Type: functional
# Settings: dose 8 µg/ml
row,Compound,MIC
1,O=C(NNC(=O)[C@@H]1CC[C@@H]2CN1C(=O)N2OS(=O)(=O)O)[C@@H]1CCNC1,> 16 µg/mL

# System: Acinetobacter baumannii
# Assay: Synergistic antibacterial activity against Acinetobacter baumannii PR408 producing OXA-24/40 assessed as cefepime MIC at 4 ug/ml by broth microdilution method
# Type: functional
# Settings: dose 4 µg/ml
row,Compound,MIC
1,O=C(NNC(=O)[C@@H]1CC[C@@H]2CN1C(=O)N2OS(=O)(=O)O)[C@@H]1CCNC1,16 µg/mL

# System: Klebsiella pneumoniae
# Assay: Synergistic antibacterial activity against Klebsiella pneumoniae 1084/1957 producing KPC-3 assessed as meropenem MIC at 4 ug/ml by broth microdilution method
# Type: functional
# Settings: dose 4 µg/ml
# Procedure, shortened: as §1
row,Compound,MIC
1,O=C(NNC(=O)[C@@H]1CC[C@@H]2CN1C(=O)N2OS(=O)(=O)O)[C@@H]1CCNC1,≤ 0.12 µg/mL

# Reference: ChEMBL document CHEMBL5247575 (J Med Chem, 2018)
